The test system of test [1] is Mus musculus. The test is described as follows: Compound was tested for the inhibition of locomotor activity (LMA)by administering Intraperitoneally in mouse. The class given is functional. The settings on record: ip. In outline: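 Mice dosed ip, then tested immediately for 1 h in darkened cylindrical photobeam chambers. Percent inhibition of locomotor activity relative to vehicle-treated animals; ED50 derived from three to six doses, n = 6-18 animals/dose.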

Test [2] relates to Rattus norvegicus. The test is described as follows: Compound was tested for the inhibition of locomotor activity (LMA)by administering orally in rat. The class given is functional. The settings on record: po. In outline:
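Rats dosed orally 1 h before a 30 min test in darkened cylindrical photobeam chambers. Percent inhibition of locomotor activity relative to vehicle-treated animals; ED50 derived from three to six doses, n = 6-18 animals/dose.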

In test [3] the test system is Rattus norvegicus. In words: Percent reversal of the increase on DOPA levels in the striatum of GBL-treated rats at a dose of 10 mg/kg ip. The class given is functional. Particulars: route intraperitoneal.
Test [4] concerns Rattus norvegicus. The test is described as follows: Percent decrease of the firing rate of rat substantia nigra DA neurons at a dose of 2.5 mg/kg ip. The class given is functional. Particulars: route intraperitoneal.
In test [5] the target is T1, D(2) dopamine receptor (Rattus norvegicus, UniProt P61169). In words: Binding affinity against Dopamine receptor D2 in CHO-K1 cells using radioligand [3H]NPA binding assay. The class given is cell-based.
T1 sequence (P61169 whole entry): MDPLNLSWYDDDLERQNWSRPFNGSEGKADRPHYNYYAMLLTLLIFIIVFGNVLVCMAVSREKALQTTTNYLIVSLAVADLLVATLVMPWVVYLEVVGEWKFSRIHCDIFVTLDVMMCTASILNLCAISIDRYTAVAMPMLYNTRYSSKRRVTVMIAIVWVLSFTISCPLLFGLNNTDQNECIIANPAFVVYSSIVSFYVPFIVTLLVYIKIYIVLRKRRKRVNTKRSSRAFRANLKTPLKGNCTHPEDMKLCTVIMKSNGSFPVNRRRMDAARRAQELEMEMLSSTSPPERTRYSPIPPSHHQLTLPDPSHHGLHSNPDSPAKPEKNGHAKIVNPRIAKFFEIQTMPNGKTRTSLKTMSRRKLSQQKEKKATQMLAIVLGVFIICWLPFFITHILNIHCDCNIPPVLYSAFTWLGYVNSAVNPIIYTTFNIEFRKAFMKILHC
For test [6], the target named is T2, Adrenergic receptor alpha-1 (Rattus norvegicus, UniProt P15823+P23944+P43140).
T2 sequence (P15823 whole entry): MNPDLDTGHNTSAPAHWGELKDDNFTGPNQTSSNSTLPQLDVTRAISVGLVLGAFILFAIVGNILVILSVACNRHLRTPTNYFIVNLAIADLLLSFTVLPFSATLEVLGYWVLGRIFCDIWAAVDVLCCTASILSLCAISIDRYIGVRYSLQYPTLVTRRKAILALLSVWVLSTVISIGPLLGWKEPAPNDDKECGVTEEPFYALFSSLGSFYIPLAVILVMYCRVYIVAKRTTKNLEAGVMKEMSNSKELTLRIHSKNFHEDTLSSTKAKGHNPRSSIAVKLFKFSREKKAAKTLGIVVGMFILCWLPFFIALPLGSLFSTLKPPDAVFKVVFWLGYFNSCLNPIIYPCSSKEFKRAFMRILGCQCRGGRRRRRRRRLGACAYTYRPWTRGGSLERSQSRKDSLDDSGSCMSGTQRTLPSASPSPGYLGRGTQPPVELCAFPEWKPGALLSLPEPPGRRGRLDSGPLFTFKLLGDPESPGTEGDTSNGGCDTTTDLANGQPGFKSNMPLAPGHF
T2 sequence (P23944 whole entry): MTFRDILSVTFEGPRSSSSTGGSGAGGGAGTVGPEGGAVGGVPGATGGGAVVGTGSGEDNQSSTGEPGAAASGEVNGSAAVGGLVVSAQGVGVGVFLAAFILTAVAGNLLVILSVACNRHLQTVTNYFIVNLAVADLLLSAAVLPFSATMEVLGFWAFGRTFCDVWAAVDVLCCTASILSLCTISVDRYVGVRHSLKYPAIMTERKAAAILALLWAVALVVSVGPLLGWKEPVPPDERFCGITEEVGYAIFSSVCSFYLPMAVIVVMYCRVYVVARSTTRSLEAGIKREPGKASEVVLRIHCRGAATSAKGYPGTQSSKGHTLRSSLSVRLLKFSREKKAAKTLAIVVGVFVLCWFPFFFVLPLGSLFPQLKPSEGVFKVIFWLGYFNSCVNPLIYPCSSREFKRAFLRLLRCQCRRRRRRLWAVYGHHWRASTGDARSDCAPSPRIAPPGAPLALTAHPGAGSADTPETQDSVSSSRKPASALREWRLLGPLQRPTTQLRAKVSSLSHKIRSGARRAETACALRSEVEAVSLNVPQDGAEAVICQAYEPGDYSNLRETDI
T2 sequence (P43140 whole entry): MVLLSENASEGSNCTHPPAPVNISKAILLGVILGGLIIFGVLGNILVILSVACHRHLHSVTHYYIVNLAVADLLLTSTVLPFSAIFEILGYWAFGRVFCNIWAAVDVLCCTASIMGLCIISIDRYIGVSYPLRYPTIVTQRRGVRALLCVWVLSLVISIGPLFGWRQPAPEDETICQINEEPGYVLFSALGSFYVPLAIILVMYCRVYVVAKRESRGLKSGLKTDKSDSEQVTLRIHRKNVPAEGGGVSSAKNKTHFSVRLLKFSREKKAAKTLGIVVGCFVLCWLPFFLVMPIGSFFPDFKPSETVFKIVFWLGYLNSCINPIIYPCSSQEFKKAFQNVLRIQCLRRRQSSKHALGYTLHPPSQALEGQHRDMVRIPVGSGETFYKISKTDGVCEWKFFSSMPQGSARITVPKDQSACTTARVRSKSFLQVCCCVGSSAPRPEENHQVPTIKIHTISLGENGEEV
The test is described as follows: Binding affinity against Alpha-1 adrenergic receptor using radioligand [3H]prazosin binding assay. The class given is protein assay. Summed up: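 Inhibition of [³H]prazosin (0.1 nM final) binding in rat cortex membranes; phentolamine (10 µM final) defines nonspecific binding.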

The subject of test [7] is Monkey. In words: Compound was tested for inhibition of conditioned avoidance after administering perorally(po) in squirrel monkeys. The class given is functional. Particulars: Cebidae, in Saimiri.
In test [8] the target is T1, D(2) dopamine receptor. In words: Compound was evaluated for their affinity against dopamine receptor D2 by displacing [3H]-spiperone in rat striatal membrane. The class given is cell membranes, Striatum. Summed up:
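Rat striatal membranes; [³H]spiperone 0.2 nM final; nonspecific binding defined with (+)-butaclamol 1.0 µM final. Four to six concentrations, each run in triplicate; Ki obtained by nonlinear regression analysis.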

Test [9] deals with T3, 5-hydroxytryptamine receptor 1A (Rattus norvegicus, UniProt P19327).
T3 sequence (P19327 whole entry): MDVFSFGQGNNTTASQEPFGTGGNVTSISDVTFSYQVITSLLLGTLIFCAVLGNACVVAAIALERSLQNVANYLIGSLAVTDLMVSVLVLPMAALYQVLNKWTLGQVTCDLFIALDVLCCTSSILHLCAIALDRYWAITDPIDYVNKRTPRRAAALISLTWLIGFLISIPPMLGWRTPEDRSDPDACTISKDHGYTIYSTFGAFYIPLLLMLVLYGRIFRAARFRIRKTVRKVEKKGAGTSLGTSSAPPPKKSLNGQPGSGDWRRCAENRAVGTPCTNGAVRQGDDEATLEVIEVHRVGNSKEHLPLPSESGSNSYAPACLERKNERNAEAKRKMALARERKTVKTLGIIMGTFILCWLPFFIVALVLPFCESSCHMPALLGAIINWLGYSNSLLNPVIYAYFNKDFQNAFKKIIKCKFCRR
In words: (§1) Binding affinity against serotonin 5-hydroxytryptamine 1A receptor using radioligand [3H]8-OH-DPAT binding assay. On the set-up: species or system Homo sapiens. Summed up: (§2)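 Rat hippocampal membranes labelled with [³H]-8-OH-DPAT (0.4 nM final); nonspecific binding with 8-OH-DPAT (1 µM).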

For test [10], the target named is D(2) dopamine receptor (Homo sapiens, UniProt P14416). The test is described as follows: Compound was evaluated […] for Dopamine receptor D2 mitogenesis. [3H]thymidine incorporation in CHO p-5 cells expressing human D2 receptors. The class given is organism-based. In outline: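 CHO p-5 cells transfected with human D2L receptor are grown 2 days at 37 °C in medium with 10% calf serum, then rinsed and put in serum-free medium. Compound (in water) is added for 16-17 h, then [³H]thymidine (1 µCi/well) for 4 h. Cells are harvested and counted. Maximal effect is given as % of quinpirole (100%).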
D(2) dopamine receptor (Homo sapiens, UniProt P14416), sequence (P14416 whole entry): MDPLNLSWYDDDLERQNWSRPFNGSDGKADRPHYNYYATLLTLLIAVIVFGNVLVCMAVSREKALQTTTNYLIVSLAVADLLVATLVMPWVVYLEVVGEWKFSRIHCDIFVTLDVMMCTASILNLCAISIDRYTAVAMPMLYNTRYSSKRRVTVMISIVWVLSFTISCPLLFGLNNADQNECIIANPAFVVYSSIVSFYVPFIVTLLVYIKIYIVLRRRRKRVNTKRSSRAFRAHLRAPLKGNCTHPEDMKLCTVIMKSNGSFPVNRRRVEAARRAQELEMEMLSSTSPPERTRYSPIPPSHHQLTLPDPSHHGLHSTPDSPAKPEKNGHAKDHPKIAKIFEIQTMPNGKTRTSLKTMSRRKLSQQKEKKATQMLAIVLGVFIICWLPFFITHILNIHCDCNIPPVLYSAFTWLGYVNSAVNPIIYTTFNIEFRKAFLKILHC

The target in test [11] is T4, D(4) dopamine receptor (Homo sapiens, UniProt P21917).
T4 sequence (P21917 whole entry): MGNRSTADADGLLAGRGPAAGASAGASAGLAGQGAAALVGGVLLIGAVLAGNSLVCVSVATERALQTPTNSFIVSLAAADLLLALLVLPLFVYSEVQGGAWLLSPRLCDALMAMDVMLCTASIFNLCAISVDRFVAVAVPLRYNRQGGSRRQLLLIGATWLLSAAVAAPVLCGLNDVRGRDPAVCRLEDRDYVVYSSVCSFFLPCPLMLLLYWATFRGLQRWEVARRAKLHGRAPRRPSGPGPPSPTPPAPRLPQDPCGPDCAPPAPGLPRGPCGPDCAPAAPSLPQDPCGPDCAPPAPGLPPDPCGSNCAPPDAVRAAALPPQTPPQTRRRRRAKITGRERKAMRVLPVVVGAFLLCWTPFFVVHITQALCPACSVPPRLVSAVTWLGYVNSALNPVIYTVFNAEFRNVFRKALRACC
In words: Binding affinity against human Dopamine receptor D4 in CHO-K1 cells using [3H]spiperone as radioligand. The class given is cell-based. In outline:
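Human D4.2 receptor expressed in CHO K1 cells; [³H]spiperone 0.2 nM final; nonspecific binding defined with haloperidol 1.0 µM final.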

Test [12] has as its target T3, 5-hydroxytryptamine receptor 1A. Described as §1. In outline:
as §2

In test [13] the target is D(1A) dopamine receptor (Rattus norvegicus, UniProt P18901). In words: Binding affinity against dopamine receptor D1 using radioligand ([3H]-SCH 23390) binding assay.
D(1A) dopamine receptor, sequence (P18901 whole entry): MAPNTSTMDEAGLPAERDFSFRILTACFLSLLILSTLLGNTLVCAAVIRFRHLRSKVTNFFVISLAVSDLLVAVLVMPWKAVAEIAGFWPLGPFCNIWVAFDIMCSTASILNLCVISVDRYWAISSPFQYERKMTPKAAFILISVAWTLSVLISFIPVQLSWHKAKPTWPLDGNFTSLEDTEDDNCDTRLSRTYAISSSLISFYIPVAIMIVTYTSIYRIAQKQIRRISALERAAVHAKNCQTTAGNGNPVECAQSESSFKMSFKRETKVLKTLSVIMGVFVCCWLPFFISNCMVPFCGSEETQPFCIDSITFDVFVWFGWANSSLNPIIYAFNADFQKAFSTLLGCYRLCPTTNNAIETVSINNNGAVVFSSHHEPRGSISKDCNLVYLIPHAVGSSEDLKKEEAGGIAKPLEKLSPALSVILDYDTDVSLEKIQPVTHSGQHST

SMILES strings stand for the structures. Bounds are passed on as bounds.

With `Nc1cccc(C#CCCN2CC=C(c3ccccc3)CC2)c1`, the ED50 came out at 0.68 mg/kg in test [1], 5.6 mg/kg in [2] and 9.3 mg/kg in [7]. The Decrease in test [3] is recorded as 42%; in test [4] it was 98%. Moreover, the Ki in [5] came out at 18 nM; in test [6], 107 nM; in [8], 87 nM; in test [9], 1550 nM. The molecule also gave a Max effect in test [10] of 75%.
`Nc1ccc(C#CCCN2CC=C(c3ccccc3)CC2)cc1`: the inhibitory constant (Ki) in test [11] is 228 nM; in test [5] it was 0.67 nM; in [6] it was 34.5 nM; in test [12], above 10000 nM; in test [8], 48 nM; in test [13], above 10000 nM. The ED50 in test [2] stood at 2.7 mg/kg; in test [7], 3.8 mg/kg. This molecule returned a Decrease in test [4] of 81%. The molecule further registered a Max effect in [10] of 49%.

Source of the values: ChEMBL document CHEMBL1129267, “Aryl 1-but-3-ynyl-4-phenyl-1,2,3,6-tetrahydropyridines as potential antipsychotic agents: synthesis and structure-activity relationships” (J Med Chem, 1996).
